Assay results from the RNAGym collection of RNA variant scans (doi:10.1126/science.aae0568).
Fewer inactive variants are shown than the library holds.

B1: tRNA (parent)
chain: GUUCCGUUGGCGUAAUGGUAACGCGUCUCCCUCCUAAGGAGAAGACUGCGGGUUCGAGUCCCGUACGGAACG

Variants of: B1
Experiment: yeast fitness relative to wild type (ratio to wild type); higher = fitter; tRNA-Arg(CCU), competitive growth, 37 C, YPD
Procedure, shortened: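 Changes in genotype frequencies gave Darwinian fitness relative to wild type. Frequencies were read by 100-nucleotide paired-end sequencing of gene amplicons before and after pooled Saccharomyces cerevisiae strains, carrying tRNA-Arg(CCU) gene variants at the native locus, were competed in YPD at 37°C for 24 hours in six replicates. A genotype was kept only with ≥ 100 starting reads, and estimates < 0.5 were set to 0.5.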
U8C G25A A37G A40G showed a yeast fitness of no more than 0.5. With U8C A42G the yeast fitness was 0.995. U8C G17A G41C A65U gave a yeast fitness of no more than 0.5. Variant U8C G17A G41C A65C has a yeast fitness of no more than 0.5. U8C G9C A21C C24G U32G G38A showed a yeast fitness of no more than 0.5. Variant U8C C11U U16G A21C C31G G39A G56C has a yeast fitness of no more than 0.5. Work on U8A G58A G67U yielded a yeast fitness of 0.618. Variant U8A U19C C31A U35G A43G U47C G52U G67A has a yeast fitness of no more than 0.5. Work on U8C G10A U19C C34A C46U A65C yielded a yeast fitness of no more than 0.5. U8A G44A C60U G67C gave a yeast fitness of 0.576. With U8C C27A A36U A37U the yeast fitness was no more than 0.5. U8A U35G showed a yeast fitness of no more than 0.5. Variant U8C A40G A43C A69U has a yeast fitness of no more than 0.5. Work on U8C G18A C27U yielded a yeast fitness of 0.531. U8C C27U G51A A57U gave a yeast fitness of 0.541. In the case of U8C A14G A70U, the yeast fitness is reported as 0.59. U8C G10A A40G A65G G67A showed a yeast fitness of no more than 0.5. U8A U28A C31G A65U A69C showed a yeast fitness of no more than 0.5. In the case of U8C A21G C33U A36G A43U A65U A70G, the yeast fitness is reported as no more than 0.5. U8C G25C C29G gave a yeast fitness of no more than 0.5. Variant U8C G9A A20C has a yeast fitness of 0.772. In the case of U8C C24G, the yeast fitness is reported as 0.576. Variant U8C C24U has a yeast fitness of 0.945. U8A U32C showed a yeast fitness of 0.648. U8C C27U C31A G68A showed a yeast fitness of no more than 0.5. U8C G10A C11G G12C C29G showed a yeast fitness of no more than 0.5. In the case of U8C G10A U19C G41A U47C, the yeast fitness is reported as 0.537. Variant U8A U26G C29A C46U G58A has a yeast fitness of no more than 0.5. With U8C G9U C29A C34G A36G A40C U47A U64C the yeast fitness was no more than 0.5. U8C G12A G25A gave a yeast fitness of 0.734. With U8C A21U U32A C55G U59C the yeast fitness was no more than 0.5. U8A U19C G48C U59A C66U gave a yeast fitness of 0.671. Variant U8C C31U C49U U54C has a yeast fitness of no more than 0.5. Work on U8A U26G C29A C46U G58A G63A yielded a yeast fitness of no more than 0.5. U8A U13C showed a yeast fitness of 0.747. In the case of U8C C30G C33G A70U, the yeast fitness is reported as 0.571. For U8C C11A A43U G48C C60G, the yeast fitness was no more than 0.5. U8C A14U A42C G52A G56C showed a yeast fitness of no more than 0.5. Variant U8C C24G G50A has a yeast fitness of no more than 0.5. In the case of U8C A20U C30G A37G G44A, the yeast fitness is reported as no more than 0.5. Work on U8C G9A U59A A70G yielded a yeast fitness of no more than 0.5. U8C C27G A57C A70U showed a yeast fitness of no more than 0.5. For U8C C55A C61G, the yeast fitness was no more than 0.5. With U8C C11G A69U the yeast fitness was no more than 0.5. U8C C11A A42G A43U C46U C62U gave a yeast fitness of no more than 0.5. Variant U8A U64A A65C G68A has a yeast fitness of no more than 0.5. Variant U8C C34A A45C has a yeast fitness of no more than 0.5. With U8C C31G the yeast fitness was 0.81. U8A G56A gave a yeast fitness of 0.701. For U8C C11A G25C U28A A40U, the yeast fitness was no more than 0.5. With U8C A20C G38A U53A the yeast fitness was no more than 0.5. U8A U32A G52A G56C showed a yeast fitness of no more than 0.5. Work on U8C C31U A43U G48A U53A yielded a yeast fitness of no more than 0.5. For U8C A37G G38C, the yeast fitness was no more than 0.5. Variant U8C G18C A21C G63A has a yeast fitness of 0.587. Work on U8C G12A C62A yielded a yeast fitness of no more than 0.5. U8C C30A C46G U54A U64A G68A showed a yeast fitness of no more than 0.5. For U8A U13A A14C U16A, the yeast fitness was no more than 0.5. With U8A G44C C62U the yeast fitness was no more than 0.5. In the case of U8A U26A C29A C62U, the yeast fitness is reported as 0.537. For U8C A15U C22G C31U A57C U64A G68A, the yeast fitness was no more than 0.5. Variant U8C A15G G38C U64A G68A A69C has a yeast fitness of no more than 0.5. U8C G12A A21U A70U gave a yeast fitness of no more than 0.5. Work on U8A U16A C27G U59C C61U yielded a yeast fitness of no more than 0.5. U8C A36C G41A G68A A69C gave a yeast fitness of no more than 0.5. U8C C24G G25A A43G showed a yeast fitness of no more than 0.5. Work on U8A G41C C62U A65U yielded a yeast fitness of no more than 0.5. Variant U8C A20C C22A C24U has a yeast fitness of no more than 0.5. For U8C G25A C29G C31A C62U, the yeast fitness was no more than 0.5. For U8C C24G G67U, the yeast fitness was no more than 0.5. For U8C C22A C33G G39C U54C, the yeast fitness was no more than 0.5. U8C G12C U26G showed a yeast fitness of no more than 0.5. For U8C C27U G48A C49U, the yeast fitness was 0.686. With U8A G63A the yeast fitness was 0.597. For U8A U16G C31U C34A A37U G41C, the yeast fitness was 0.525. In the case of U8C C22G C49U G63A U64C, the yeast fitness is reported as no more than 0.5. U8A U19C gave a yeast fitness of 0.805. Work on U8C A15U yielded a yeast fitness of 0.849. U8A U35A G44C A45U gave a yeast fitness of 0.64. In the case of U8C C22A A36C G63C G67A, the yeast fitness is reported as no more than 0.5. For U8C C30G A69C, the yeast fitness was no more than 0.5. U8C G9A G41C A69U gave a yeast fitness of no more than 0.5. Variant U8C C30G C31G A65C has a yeast fitness of 0.527. In the case of U8C C29A C34G A36G A40C U47A C62G G68A, the yeast fitness is reported as 0.537. U8C C11G A15C A70C gave a yeast fitness of no more than 0.5. Work on U8C C31U C49U yielded a yeast fitness of 0.689. In the case of U8C A36U G38A A65C, the yeast fitness is reported as 0.579. U8C A40U A45G showed a yeast fitness of 0.527. Variant U8A U16A C27G C31A U59C C61U has a yeast fitness of no more than 0.5. U8C G18A U35C U47C G50C showed a yeast fitness of no more than 0.5. Variant U8C A15G C61U has a yeast fitness of 0.628. In the case of U8C C33G A43C, the yeast fitness is reported as no more than 0.5. With U8C A15U G25A C34G U54A A65U the yeast fitness was 0.541. With U8C C22A C33G G39C C46U the yeast fitness was no more than 0.5. In the case of U8C A21C C30U G52A, the yeast fitness is reported as no more than 0.5. With U8C A21U C27U G38C C61G the yeast fitness was 0.553. For U8C G23A C30G, the yeast fitness was no more than 0.5. U8C G10C A21U G23C G56A C61A A65G showed a yeast fitness of no more than 0.5. U8C G25C C31U gave a yeast fitness of 0.696. In the case of U8A G58C, the yeast fitness is reported as 0.764. With U8A U28C U47A the yeast fitness was no more than 0.5. Variant U8C A45C A69U has a yeast fitness of 0.765. U8C A37G G38C G51A showed a yeast fitness of no more than 0.5. Work on U8C G23C U26C C29G A45U yielded a yeast fitness of no more than 0.5. In the case of U8C C30A G48A, the yeast fitness is reported as 0.731. In the case of U8A U13A C29G A45C G68C A69G, the yeast fitness is reported as no more than 0.5. In the case of U8C C22U C31U, the yeast fitness is reported as 0.54. With U8C C24G C27U C55A the yeast fitness was no more than 0.5. In the case of U8C G23C C29G A36G A45U, the yeast fitness is reported as no more than 0.5. In the case of U8C A40C A65C G68C, the yeast fitness is reported as no more than 0.5. Work on U8C C31G G48A U54C yielded a yeast fitness of no more than 0.5. For U8C A21G C46U C62U, the yeast fitness was 0.699. For U8C C11U A15C A21G C24G U28A, the yeast fitness was no more than 0.5. For U8C C22G, the yeast fitness was 0.935. With U8C G9A U13C A20C the yeast fitness was 0.541. U8C C27G A42C C62G gave a yeast fitness of no more than 0.5. U8C G23A C30G C61A G67A gave a yeast fitness of no more than 0.5. Variant U8C G18C C33U has a yeast fitness of no more than 0.5. For U8C A70U, the yeast fitness was 0.994. U8C C11U C31U gave a yeast fitness of 0.576. U8C G17C A42G C61A gave a yeast fitness of no more than 0.5. With U8C G9A A40C A45G A57G the yeast fitness was no more than 0.5. U8C G9A A40C gave a yeast fitness of 0.672. For U8C A14G C24G C31U C55A, the yeast fitness was no more than 0.5. U8C G23A C29U A45U gave a yeast fitness of 0.632. U8A G52A G56U showed a yeast fitness of no more than 0.5. U8C C29U G39C A40U gave a yeast fitness of no more than 0.5. Work on U8C A14C A43G yielded a yeast fitness of no more than 0.5. For U8A G50A A69U, the yeast fitness was 0.589. For U8C G23A, the yeast fitness was 0.793. Variant U8C A45C G56A has a yeast fitness of 0.798. U8C C49A G51U U59G C62A showed a yeast fitness of no more than 0.5. U8C A14G C49U C61U showed a yeast fitness of no more than 0.5. In the case of U8C A15C C34U A37G A40U, the yeast fitness is reported as no more than 0.5. U8C A14U C49A showed a yeast fitness of no more than 0.5. For U8A G44A, the yeast fitness was 0.644. With U8A G44C the yeast fitness was 0.788. Variant U8C C30U C31A C33G A42G C60A has a yeast fitness of no more than 0.5. For U8C G12A A40C A69C, the yeast fitness was 0.56. Work on U8C C11A G25C C29U A65C A70U yielded a yeast fitness of no more than 0.5. Work on U8C G9A yielded a yeast fitness of 0.894. Work on U8C G9C yielded a yeast fitness of 0.695. U8C C31A G41A gave a yeast fitness of no more than 0.5. U8C A45U gave a yeast fitness of 0.923. Work on U8C G17A C34U C55G yielded a yeast fitness of no more than 0.5. U8C C29U G38C A40C gave a yeast fitness of no more than 0.5. U8C G25C C33A C61U gave a yeast fitness of no more than 0.5. Variant U8C A40G has a yeast fitness of 0.877. U8C A40C showed a yeast fitness of 1.02. For U8C A40U, the yeast fitness was 0.903. Work on U8C G10A C29G G56C yielded a yeast fitness of no more than 0.5. For U8A U26C G39C A43G, the yeast fitness was no more than 0.5. Work on U8C A36C G67C yielded a yeast fitness of no more than 0.5. For U8A U19G C24G U32A, the yeast fitness was no more than 0.5. U8C C22A C46A A65U showed a yeast fitness of no more than 0.5. U8C G12A G18A A37C C55A C60G G63C gave a yeast fitness of no more than 0.5. For U8C C31A G52C A65U, the yeast fitness was no more than 0.5. In the case of U8C C27A G52A, the yeast fitness is reported as no more than 0.5. Variant U8C G18A C24A A37G A57G A69G has a yeast fitness of no more than 0.5. Variant U8A G48C A70G has a yeast fitness of no more than 0.5. In the case of U8C C11A A15C C49U A57G C61U, the yeast fitness is reported as no more than 0.5. With U8A U19C A21C G39C the yeast fitness was no more than 0.5. Variant U8C A15G G50A has a yeast fitness of 0.674. U8A U59A C66G A70C showed a yeast fitness of no more than 0.5. For U8C G23A C34A A42U C46A A57C G67C, the yeast fitness was no more than 0.5. Variant U8A G44C A57U C62U has a yeast fitness of no more than 0.5. U8C A42U A43G showed a yeast fitness of 0.507.
